ChEMBL document CHEMBL4196221, “Improved Total Synthesis and Biological Evaluation of Coibamide A Analogues” (J Med Chem, 2018)
Active and inactive are the calls of the source. No cut-off for these calls is given here. Bridge positions count the residues as written; N and C are the ends. Square brackets hold non-standard residues; d marks the D form. Peptide text beside a SMILES is read from it. * marks the point of attachment. NMe2Val = CC(C)[C@@H](C(=O)*)N(C)C; NMeI = CC[C@H](C)[C@H](NC)C(=O)O; NMeT = CN[C@H](C(=O)O)[C@@H](C)O; NMeL = CN[C@@H](CC(C)C)C(=O)O; dHiv = CC(C)[C@@H](O)C(=O)O; NMeA = CN[C@@H](C)C(=O)O; dNMeA = CN[C@H](C)C(=O)O

Assays:
[1] = test system: PANC-1; assay: Growth inhibition of human PANC1 cells incubated for 72 hrs by MTT assay; assay type: functional; conditions: PANC-1, 72 h
Outline: (§1)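 Cells seeded in 96-well plates; after 12 h, fresh medium with a concentration gradient of compound or DMSO vehicle added, then 72 h incubation. MTT added (final 0.5 mg/mL) for 4 h, medium removed, formazan dissolved in DMSO, shaken 2 min, 30 min at 37 °C, absorbance read at 490 nm. Inhibition % = [1 − OD(compound)/OD(control)] × 100; GI50 = 50% reduction versus control; three independent experiments.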

[2] = test system: MDA-MB-231; assay: Growth inhibition of human MDA-MB-231 cells incubated for 72 hrs by MTT assay; assay type: functional; conditions: MDA-MB-231, 72 h; outline: as §1
[3] = test system: A549; assay: Growth inhibition of human A549 cells incubated for 72 hrs by MTT assay; assay type: functional; conditions: A549, 72 h; outline: as §1
[4] = test system: Mus musculus; assay: Toxicity in Balb/c nude mouse xenografted with human MDA-MB-231 cells assessed as induction of body weight loss at 0.3 mg/kg, sc dosed every 2 days for total of 11 compound injections; assay type: organism-based; conditions: in vivo, 48 h
Outline: (§2)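 Balb/c nude mice given 1 ×10^7 MDA-MB-231 cells subcutaneously in right flank; at tumor size ∼100 mm3 (L × W × 1/2W), peritumoral subcutaneous injection every 2 days, vehicle equal volume 20% DMSO/80% sterile saline. Tumor size and body weight measured before each injection; after 11 injections mice sacrificed and tumors weighed. n = 7 treated, 4 vehicle; one-way ANOVA.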

[5] = test system: Mus musculus; assay: Toxicity in Balb/c nude mouse xenografted with human MDA-MB-231 cells assessed as induction of side effect at 0.3 mg/kg, sc dosed every 2 days for total of 11 compound injections; assay type: organism-based; conditions: in vivo, 48 h; outline: as §2
[6] = test system: MDA-MB-231; assay: Antitumor activity against human MDA-MB-231 cells xenografted in Balb/c nude mouse assessed as reduction in tumor mass at 0.3 mg/kg, sc dosed every 2 days for total of 11 compound injections; assay type: functional; outline: as §2
[7] = test system: MDA-MB-231; assay: Antitumor activity against human MDA-MB-231 cells xenografted in Balb/c nude mouse assessed as reduction in tumor size at 0.3 mg/kg, sc dosed every 2 days for total of 11 compound injections measured on day 9 onwards; assay type: functional, organism-based; outline: as §2

Row | GI50 [1] | GI50 [2] | GI50 [3] | Structure (SMILES) | Activity [4] | Activity [5] | fold change (FC) [6] | Activity [7]
1 | 32.9 nM | 5.3 nM | 12.4 nM | CC[C@H](C)[C@H]1C(=O)N[C@@H](C)C(=O)N(C)[C@@H](CC(C)C)C(=O)N[C@@H](Cc2ccc(OC)cc2)C(=O)N(C)[C@H](C)C(=O)O[C@H](C)[C@H](N(C)C(=O)[C@H](CC(C)C)N(C)C(=O)[C@H](COC(C)(C)C)N(C)C(=O)[C@H](OC(=O)[C@H](C(C)C)N(C)C)C(C)C)C(=O)N(C)[C@@H](C)C(=O)N1C |  |  |  | 
2 |  | > 16000 nM |  | CC[C@H](C)[C@H]1C(=O)N[C@@H](C)C(=O)N(C)[C@@H](CC(C)C)C(=O)N[C@@H](Cc2ccc(OC)cc2)C(=O)N(C)[C@H](C)C(=O)O[C@H](C)[C@H](N(C)C(=O)[C@H](CC(C)C)N(C)C(=O)[C@H](C)N(C)C(=O)[C@H](OC(=O)[C@H](C(C)C)N(C)C(=O)CCN)C(C)C)C(=O)N(C)[C@@H](C)C(=O)N1C |  |  |  | 
3 | 277 nM | 183 nM | 222 nM | CC[C@H](C)[C@H]1C(=O)N[C@@H](C)C(=O)N(C)[C@@H](CC(C)C)C(=O)N[C@@H](Cc2ccc(O)cc2)C(=O)N(C)[C@H](C)C(=O)O[C@H](C)[C@H](N(C)C(=O)[C@H](CC(C)C)N(C)C(=O)[C@H](COC)N(C)C(=O)[C@H](OC(=O)[C@H](C(C)C)N(C)C)C(C)C)C(=O)N(C)[C@@H](COC)C(=O)N1C |  |  |  | 
4 |  | > 16000 nM |  | CC[C@H](C)[C@H]1C(=O)N[C@@H](C)C(=O)N(C)[C@@H](CC(C)C)C(=O)N[C@@H](Cc2ccc(OC)cc2)C(=O)N(C)[C@H](C)C(=O)O[C@H](C)[C@H](N(C)C(=O)[C@H](CC(C)C)NC)C(=O)N(C)[C@@H](C)C(=O)N1C |  |  |  | 
5 | 204 nM | 236 nM | 360 nM | CC[C@H](C)[C@H]1C(=O)N[C@@H](C)C(=O)N(C)[C@@H](CC(C)C)C(=O)N[C@@H](Cc2ccc(OC)cc2)C(=O)N(C)[C@H](C)C(=O)O[C@H](C)[C@H](N(C)C(=O)[C@H](CC(C)C)N(C)C(=O)[C@H](C)N(C)C(=O)[C@H](OC(=O)[C@@H](NC)C(C)C)C(C)C)C(=O)N(C)[C@@H](C)C(=O)N1C |  |  |  | 
6 | 124 nM | 61.6 nM | 81.7 nM | CC[C@H](C)[C@H]1C(=O)N[C@@H](C)C(=O)N(C)[C@@H](CC(C)C)C(=O)N[C@@H](Cc2ccc(OC)cc2)C(=O)N(C)[C@H](C)C(=O)O[C@H](C)[C@H](N(C)C(=O)[C@H](CC(C)C)N(C)C(=O)[C@H](CCCCNC(=O)OC(C)(C)C)N(C)C(=O)[C@H](OC(=O)[C@H](C(C)C)N(C)C)C(C)C)C(=O)N(C)[C@@H](C)C(=O)N1C |  |  |  | 
7 | 415 nM | 239 nM | 443 nM | CC[C@H](C)[C@H]1C(=O)N[C@@H](C)C(=O)N(C)[C@@H](CC(C)C)C(=O)N[C@@H](Cc2ccc(OC)cc2)C(=O)N(C)[C@H](C)C(=O)O[C@H](C)[C@H](N(C)C(=O)[C@H](CC(C)C)N(C)C(=O)[C@H](C)N(C)C(=O)[C@H](OC(=O)[C@H](C(C)C)N(C)C(=O)CCNC(=O)OC(C)(C)C)C(C)C)C(=O)N(C)[C@@H](C)C(=O)N1C |  |  |  | 
8 | 601 nM | 450 nM | 473 nM | CC[C@H](C)[C@H]1C(=O)N[C@@H](C)C(=O)N(C)[C@@H](CC(C)C)C(=O)N[C@@H](Cc2ccc(OC)cc2)C(=O)N(C)[C@H](C)C(=O)O[C@H](C)[C@H](N(C)C(=O)[C@H](CC(C)C)N(C)C(=O)[C@H](COC)N(C)C(=O)[C@H](NC(=O)[C@H](C(C)C)N(C)C)C(C)C)C(=O)N(C)[C@@H](COC)C(=O)N1C |  |  |  | 
9 | 46.3 nM | 20.8 nM | 194 nM | CC[C@H](C)[C@H]1C(=O)N[C@@H](C)C(=O)N(C)[C@@H](CC(C)C)C(=O)N[C@@H](Cc2ccc(OC)cc2)C(=O)N(C)[C@H](C)C(=O)O[C@H](C)[C@H](N(C)C(=O)[C@H](CC(C)C)N(C)C(=O)[C@H](CO)N(C)C(=O)[C@H](OC(=O)[C@H](C(C)C)N(C)C)C(C)C)C(=O)N(C)[C@@H](COC(C)(C)C)C(=O)N1C |  |  |  | 
10 | 723 nM | 415 nM | 511 nM | CC[C@H](C)[C@H]1C(=O)N[C@@H](C)C(=O)N(C)[C@@H](CC(C)C)C(=O)N[C@@H](Cc2ccc(OC)cc2)C(=O)N(C)[C@H](C)C(=O)O[C@H](C)[C@H](N(C)C(=O)[C@H](CC(C)C)N(C)C(=O)[C@H](C)N(C)C(=O)[C@@H](C(C)C)N(C)C(=O)[C@H](C(C)C)N(C)C)C(=O)N(C)[C@@H](C)C(=O)N1C |  |  |  | 
11 | 828 nM | 470 nM | 733 nM | CCCCCCCCCC(=O)N(C)[C@@H](CC(C)C)C(=O)N(C)[C@@H]1C(=O)N(C)[C@@H](C)C(=O)N(C)[C@@H]([C@@H](C)CC)C(=O)N[C@@H](C)C(=O)N(C)[C@@H](CC(C)C)C(=O)N[C@@H](Cc2ccc(OC)cc2)C(=O)N(C)[C@H](C)C(=O)O[C@@H]1C |  |  |  | 
12 | 2180 nM | 2060 nM |  | CC[C@H](C)[C@H]1C(=O)N[C@@H](C)C(=O)N(C)[C@@H](CC(C)C)C(=O)N[C@@H](Cc2ccc(OC)cc2)C(=O)N(C)[C@H](C)C(=O)O[C@H](C)[C@H](N(C)C(=O)[C@H](CC(C)C)N(C)C(=O)[C@H](CO)N(C)C(=O)[C@H](OC(=O)[C@H](C(C)C)N(C)C)C(C)C)C(=O)N(C)[C@@H](CO)C(=O)N1C |  |  |  | 

Row | Structure (SMILES) | GI50 [1] | GI50 [2] | GI50 [3] | Activity [4] | Activity [5] | fold change (FC) [6] | Activity [7]
13 | CC[C@H](C)[C@H]1C(=O)N[C@@H](C)C(=O)N(C)[C@@H](CC(C)C)C(=O)N[C@@H](Cc2ccc(OC)cc2)C(=O)N(C)[C@@H](C)C(=O)O[C@H](C)[C@H](N(C)C(=O)[C@H](CC(C)C)N(C)C(=O)[C@H](COC)N(C)C(=O)[C@H](OC(=O)[C@H](C(C)C)N(C)C)C(C)C)C(=O)N(C)[C@@H](COC)C(=O)N1C | 12400 nM | 7520 nM | 20100 nM |  |  |  | 
14 | CC[C@H](C)[C@H]1C(=O)N[C@@H](C)C(=O)N(C)[C@@H](CC(C)C)C(=O)N[C@@H](Cc2ccc(OC)cc2)C(=O)N(C)[C@H](C)C(=O)O[C@H](C)[C@H](N(C)C(=O)[C@H](CC(C)C)N(C)C(=O)[C@H](COC)N(C)C(=O)[C@@H](OC(=O)[C@H](C(C)C)N(C)C)C(C)C)C(=O)N(C)[C@@H](COC)C(=O)N1C |  | 545 nM | 19 nM |  |  |  | 
15 | CC[C@H](C)[C@H]1C(=O)N[C@@H](C)C(=O)N(C)[C@@H](CC(C)C)C(=O)N[C@@H](Cc2ccc(OC)cc2)C(=O)N(C)[C@H](C)C(=O)O[C@H](C)[C@H](N(C)C(=O)[C@H](CC(C)C)N(C)C(=O)[C@@H](COC)N(C)C(=O)[C@@H](OC(=O)[C@H](C(C)C)N(C)C)C(C)C)C(=O)N(C)[C@@H](COC)C(=O)N1C | 1910 nM | 2660 nM | 2000 nM |  |  |  | 
16 | CC[C@H](C)[C@H]1C(=O)N[C@@H](C)C(=O)N(C)[C@@H](CC(C)C)C(=O)N[C@@H](Cc2ccc(OC)cc2)C(=O)N(C)[C@H](C)C(=O)O[C@H](C)[C@H](N(C)C(=O)[C@H](CC(C)C)N(C)C(=O)[C@H](C)N(C)C(=O)[C@H](OC(=O)[C@H](C(C)C)N(C)C)C(C)C)C(=O)N(C)[C@@H](C)C(=O)N1C (NMe2Val-[dHiv][NMeA][NMeL][NMeT][NMeA][NMeI]A[NMeL]Y(Me)[dNMeA]; ester 4-C) | 7 nM | 5.1 nM | 7.3 nM | Non-Toxic | Non-Toxic | 2 | Active
17 | CC[C@H](C)[C@H]1C(=O)N[C@@H](C)C(=O)N(C)[C@@H](CC(C)C)C(=O)N[C@@H](Cc2ccc(OC)cc2)C(=O)N(C)[C@H](C)C(=O)O[C@H](C)[C@@H](N(C)C(=O)[C@H](CC(C)C)N(C)C(=O)[C@H](COC)N(C)C(=O)[C@@H](OC(=O)[C@H](C(C)C)N(C)C)C(C)C)C(=O)N(C)[C@@H](COC)C(=O)N1C |  | 10800 nM |  |  |  |  | 
18 | CC[C@H](C)[C@H]1C(=O)N[C@@H](C)C(=O)N(C)[C@@H](CC(C)C)C(=O)N[C@@H](Cc2ccc(OC)cc2)C(=O)N(C)[C@@H](C)C(=O)O[C@H](C)[C@H](N(C)C(=O)[C@H](CC(C)C)N(C)C(=O)[C@H](COC)N(C)C(=O)[C@@H](OC(=O)[C@H](C(C)C)N(C)C)C(C)C)C(=O)N(C)[C@@H](COC)C(=O)N1C |  | > 16000 nM | 22800 nM |  |  |  | 
19 | CC[C@H](C)[C@H]1C(=O)N[C@@H](C)C(=O)N(C)[C@@H](CC(C)C)C(=O)N[C@@H](Cc2ccc(OC)cc2)C(=O)N(C)[C@H](C)C(=O)O[C@H](C)[C@H](N(C)C(=O)[C@H](CC(C)C)N(C)C(=O)[C@H](COC)N(C)C(=O)[C@H](OC(=O)[C@H](C(C)C)N(C)C)C(C)C)C(=O)N(C)[C@@H](COC)C(=O)N1C | 3.1 nM | 5 nM | 5.4 nM |  |  |  | 
